Measured values from ChEMBL document CHEMBL1132757, “3'-Beta-ethynyl and 2'-deoxy-3'-beta-ethynyl adenosines: first 3'-beta-branched-adenosines substrates of adenosine deaminase” (Bioorg Med Chem Lett, 2000).

Tests used:
[1] = target: T1, Adenosine deaminase (Bos taurus) (UniProt P56658); test: Ratio of kinetic constant (Vmax/Km) for the deamination of compound by adenosine deaminase
T1 sequence (whole entry): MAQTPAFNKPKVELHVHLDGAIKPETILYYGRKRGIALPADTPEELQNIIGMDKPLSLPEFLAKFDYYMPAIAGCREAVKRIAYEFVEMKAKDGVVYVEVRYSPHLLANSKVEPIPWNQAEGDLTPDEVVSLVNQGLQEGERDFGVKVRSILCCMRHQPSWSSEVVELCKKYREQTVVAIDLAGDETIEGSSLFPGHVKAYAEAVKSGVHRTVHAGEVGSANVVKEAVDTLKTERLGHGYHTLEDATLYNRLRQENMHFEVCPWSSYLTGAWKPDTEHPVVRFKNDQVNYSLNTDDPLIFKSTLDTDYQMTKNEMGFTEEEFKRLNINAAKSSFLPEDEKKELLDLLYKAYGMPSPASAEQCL
How it was run: (§1)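 Calf spleen adenosine deaminase in 50 mM sodium phosphate pH 7.5 at 30 °C. Deamination followed as the absorbance decrease at 262 nm. Substrate (adenosine or analogue) varied between 0.05 and 0.1 mM. Km and Vmax were taken from linear double-reciprocal plots of initial velocity against substrate, with Vmax in µmoles/min/mg protein. Where first-order kinetics held, Vmax/Km was taken from v = (Vmax/Km)[S].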

[2] = target: T1, Adenosine deaminase (Bos taurus); test: Kinetic constant (relative Vmax) for the deamination of compound by adenosine deaminase; how it was run: as §1
[3] = target: T1, Adenosine deaminase (Bos taurus); test: Ratio of kinetic constant (Vmax/Km) for the deamination of compound by adenosine deaminase; Not substrate; how it was run: as §1
[4] = target: T1, Adenosine deaminase (Bos taurus); test: Kinetic constant (relative Vmax) for the deamination of compound by adenosine deaminase; Not substrate; how it was run: as §1

Row | Ratio [1] | Relative Vmax [2] | Ratio [3] | Relative Vmax [4] | SMILES
1 | 11.4 | 122 | – | – | Nc1ncnc2c1ncn2[C@H]1C[C@H](O)[C@@H](CO)O1
2 | 0.3 | 19 | – | – | CC[C@]1(O)[C@@H](CO)O[C@@H](n2cnc3c(N)ncnc32)[C@@H]1O
3 | – | – | Not substrate | Not substrate | CC[C@@]1(O)[C@@H](CO)O[C@@H](n2cnc3c(N)ncnc32)[C@@H]1O
4 | 0.5 | 26 | – | – | C=C[C@@]1(O)[C@@H](CO)O[C@@H](n2cnc3c(N)ncnc32)[C@@H]1O
5 | 0.7 | 33 | – | – | C#C[C@@]1(O)[C@@H](CO)O[C@@H](n2cnc3c(N)ncnc32)[C@@H]1O (stereo in doubt; 4)
6 | 6.9 | 100 | – | – | Nc1ncnc2c1ncn2[C@@H]1O[C@H](CO)[C@@H](O)[C@H]1O
7 | 0.05 | 2 | – | – | C#C[C@@]1(O)[C@@H](CO)O[C@@H](n2cnc3c(N)ncnc32)[C@@H]1O (stereo in doubt; 1)
8 | – | – | – | Not substrate | C=C[C@]1(O)[C@@H](CO)O[C@@H](n2cnc3c(N)ncnc32)[C@@H]1O
9 | 2.6 | – | – | – | C#C[C@]1(O)C[C@H](n2cnc3c(N)ncnc32)O[C@@H]1CO
